Reference: ChEMBL document CHEMBL1143743, “A new class of anti-thrombosis hexahydropyrazino-[1',2':1,6]pyrido-[3,4-b]-indole-1,4-dions: design, synthesis, logK determination, and QSAR analysis” (Bioorg Med Chem, 2007)

Legend:
Rattus norvegicus [1] = assay: Antithrombotic activity in Wistar rat assessed as wet thrombus weight at 0.5 umol/kg, iv; assay type: functional
Summary of the method: (§1)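 Male Wistar rats (250–300 g) under ip pentobarbital sodium (80.0 mg/kg). Arteriovenous shunt: polyethylene tube holding a weighed 6 cm thread, filled with heparin sodium (50 IU/ml in NS), joins left jugular vein to right carotid artery. Heparin, then compound in NS (kept on ice), injected through the tube; blood flows 15 min. Thread weighed wet, then dry after 2 weeks in a desiccator.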

Rattus norvegicus [2] = assay: Antithrombotic activity in Wistar rat assessed as dry thrombus weight at 0.5 umol/kg, iv; assay type: functional; summary of the method: as §1
[3] = HPLC retention, log K of the compound
Plasma [4] = assay: Inhibition of ADP-induced platelet aggregation in pig platelet rich plasma; assay type: functional, cell-free; settings: Sus scrofa
Summary of the method: (§2)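 Pig blood anticoagulated with 0.38% sodium citrate (final). PRP taken at 100 g for 10 min, PPP at 1,500 g for 10 min, platelets adjusted to 2 × 10⁸/ml with autologous PPP. Compound in NS (1–0.01 μmol/L final) added to 0.5 ml PRP. Aggregation induced with PAF (10^-7 mol/L final) or ADP (10^-5 mol/L final), followed turbidimetrically at 37 °C for 5 min. Peak height (Am%) compared with NS control; IC50 derived.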

Plasma [5] = assay: Inhibition of PAF-induced platelet aggregation in pig platelet rich plasma; assay type: functional, cell-free; settings: Sus scrofa; summary of the method: as §2
Rattus norvegicus [6] = assay: Antithrombotic activity in Wistar rat assessed as wet thrombus weight at 5 nmol/kg, iv; assay type: functional; summary of the method: as §1
Rattus norvegicus [7] = assay: Antithrombotic activity in Wistar rat assessed as wet thrombus weight at 0.5 nmol/kg, iv; assay type: functional; summary of the method: as §1
Rattus norvegicus [8] = assay: Antithrombotic activity in Wistar rat assessed as dry thrombus weight at 5 nmol/kg, iv; assay type: functional; summary of the method: as §1
Rattus norvegicus [9] = assay: Antithrombotic activity in Wistar rat assessed as dry thrombus weight at 0.5 nmol/kg, iv; assay type: functional; summary of the method: as §1
Rattus norvegicus [10] = assay: Antithrombotic activity in Wistar rat assessed as wet thrombus weight at 0.5 umol/kg, po; assay type: functional
Summary of the method: (§3)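 Compound in NS given orally to male Wistar rats (250–300 g), which were then anesthetized with ip pentobarbital sodium (80.0 mg/kg). Thirty min later the carotid artery and jugular vein were exposed. Blood ran 15 min through a polyethylene-tube shunt holding a thread. Wet thrombus weighed, then dry weight recorded after 2 weeks in a desiccator.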

Rattus norvegicus [11] = assay: Antithrombotic activity in Wistar rat assessed as dry thrombus weight at 0.5 umol/kg, po; assay type: functional; summary of the method: as §3
Rattus norvegicus [12] = assay: Antithrombotic activity in Wistar rat assessed as wet thrombus weight at […], iv; assay type: functional
Rattus norvegicus [13] = assay: Antithrombotic activity in Wistar rat assessed as dry thrombus weight at […], iv; assay type: functional

| Compound | log K [3] | Activity (Rattus norvegicus [1]) | Activity (Rattus norvegicus [2]) | further results |
| --- | --- | --- | --- | --- |
| O=C1N[C@@H](Cc2ccc(O)cc2)C(=O)N2Cc3[nH]c4ccccc4c3C[C@@H]12 | 0.01 | 10.49 mg | 3.3 mg |  |
| C[C@@H]1NC(=O)[C@@H]2Cc3c([nH]c4ccccc34)CN2C1=O | 0.47 | 12.05 mg | 3.83 mg |  |
| CSCC[C@@H]1NC(=O)[C@@H]2Cc3c([nH]c4ccccc34)CN2C1=O | 0.97 | 10.41 mg | 3.28 mg |  |
| CC(C)[C@@H]1NC(=O)[C@@H]2Cc3c([nH]c4ccccc34)CN2C1=O | 0.97 | 8.19 mg | 1.2 mg | IC50 (Plasma [4]): 112 nM; IC50 (Plasma [5]): 294 nM; Activity (Rattus norvegicus [6]): 14.79 mg; Activity (Rattus norvegicus [7]): 16.88 mg; Activity (Rattus norvegicus [8]): 2.31 mg; Activity (Rattus norvegicus [9]): 2.64 mg |
| NCCCC[C@@H]1NC(=O)[C@@H]2Cc3c([nH]c4ccccc34)CN2C1=O | -0.26 | 12.78 mg | 4.06 mg | Activity (Rattus norvegicus [10]): 11.75 mg; Activity (Rattus norvegicus [11]): 3.73 mg |
| CCC(C)[C@@H]1NC(=O)[C@@H]2Cc3c([nH]c4ccccc34)CN2C1=O (stereo partly drawn) | 1.26 | 12.45 mg | 3.95 mg |  |
| O=C1NCC(=O)N2Cc3[nH]c4ccccc4c3C[C@@H]12 | 0.19 | 10.68 mg | 3.39 mg | Activity (Rattus norvegicus [10]): 11.57 mg; Activity (Rattus norvegicus [11]): 3.67 mg |
| CC(=O)Oc1ccccc1C(=O)O [ASPIRIN] |  |  |  | Activity (Rattus norvegicus [12]): 7.56 mg; Activity (Rattus norvegicus [13]): 2.4 mg |
| NC(=O)C[C@@H]1NC(=O)[C@@H]2Cc3c([nH]c4ccccc34)CN2C1=O | 0.21 | 9.54 mg | 3.03 mg |  |

More lines, main results first:

| log K [3] | Compound | Activity (Rattus norvegicus [1]) | Activity (Rattus norvegicus [2]) | further results |
| --- | --- | --- | --- | --- |
| -0.16 | O=C1N[C@@H](CO)C(=O)N2Cc3[nH]c4ccccc4c3C[C@@H]12 | 9.44 mg | 2.98 mg |  |
| 0.21 | O=C(O)CC[C@@H]1NC(=O)[C@@H]2Cc3c([nH]c4ccccc34)CN2C1=O | 10.42 mg | 3.31 mg |  |
| 0.28 | NC(=O)CC[C@@H]1NC(=O)[C@@H]2Cc3c([nH]c4ccccc34)CN2C1=O | 11.1 mg | 3.52 mg |  |
| 0.15 | O=C(O)C[C@@H]1NC(=O)[C@@H]2Cc3c([nH]c4ccccc34)CN2C1=O | 12.26 mg | 3.89 mg | Activity (Rattus norvegicus [10]): 12.42 mg; Activity (Rattus norvegicus [11]): 3.94 mg |
| -0.58 | N=C(N)NCCC[C@@H]1NC(=O)[C@@H]2Cc3c([nH]c4ccccc34)CN2C1=O | 8.62 mg | 1.22 mg | Activity (Rattus norvegicus [6]): 14.52 mg; Activity (Rattus norvegicus [7]): 15.71 mg; Activity (Rattus norvegicus [8]): 2.27 mg; Activity (Rattus norvegicus [9]): 2.45 mg |
| -0.14 | CC(O)[C@@H]1NC(=O)[C@@H]2Cc3c([nH]c4ccccc34)CN2C1=O (stereo partly drawn) | 11.49 mg | 3.65 mg |  |
| 1.32 | CC(C)C[C@@H]1NC(=O)[C@@H]2Cc3c([nH]c4ccccc34)CN2C1=O | 10.4 mg | 3.3 mg |  |
| 1.05 | O=C1N[C@@H](Cc2ccccc2)C(=O)N2Cc3[nH]c4ccccc4c3C[C@@H]12 | 8.58 mg | 1.33 mg | Activity (Rattus norvegicus [6]): 13.3 mg; Activity (Rattus norvegicus [7]): 15.3 mg; Activity (Rattus norvegicus [8]): 2.08 mg; Activity (Rattus norvegicus [9]): 2.39 mg |
| 0.71 | O=C1NC(CS)C(=O)N2Cc3[nH]c4ccccc4c3C[C@@H]12 (single isomer, unassigned) | 9.06 mg | 2.88 mg |  |
